Consider 13 compounds from ChEMBL document CHEMBL1122952, “Thromboxane synthetase inhibitors (TXSI). Design, synthesis, and evaluation of a novel series of omega-pyridylalkenoic acids” (J Med Chem, 1985).

What all share (assay type): functional
The subject of assay [1] is Rattus norvegicus. As to the kind of experiment: Ex vivo percent inhibition against serum TXB2 production after 24 hr r at dose 1 mg/kg by oral administration in rat. The method in brief: (§1)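 Male Sprague–Dawley rats, 7–8 weeks old, dosed orally. Controls got vehicle alone (2 mL/kg water with a little gum arabic). At 24 h, 1 mL blood was drawn from the abdominal aorta under pentobarbital anesthesia (50 mg/kg ip) and clotted 90 min at 25 °C. Serum TXB2 was measured by radioimmunoassay. % inhibition = [1 − (B/A)] × 100 versus untreated rats.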

For assay [2], the system named is Rattus norvegicus. Briefly: Ex vivo percent inhibition against serum TXB2 production after 2 hr at dose 10 mg/kg by oral administration in rat.
The subject of assay [3] is Rattus norvegicus. Briefly: Ex vivo percent inhibition against serum TXB2 production after 24 hr r at dose 10 mg/kg by oral administration in rat. An outline of the steps:
as §1

For `O=C(O)CCCCCC/C=C(\c1ccccc1)c1cccnc1`, the inhibition in vivo at 1 mg/kg in assay [1] was determined as 17%.
Compound `COC(=O)CCCC/C=C(\c1ccccc1)c1cccnc1` showed an inhibition in vivo at 10 mg/kg in assay [2] of 92%.
As for `CCOC(=O)CCCC/C=C(\c1ccccc1)c1cccnc1`, the inhibition in vivo at 1 mg/kg in assay [1] came to 35%. The same compound registered an inhibition in vivo at 10 mg/kg in assay [2] of 90%.
For `O=C(O)CCCCCCCC/C=C(\c1ccccc1)c1cccnc1`, in that order: 10% and 92%.
For `CC(C)(CCC/C=C(/c1cccnc1)c1cccs1)C(=O)O`, the inhibition in vivo at 1 mg/kg in assay [1] is 17%.
For `CC(C)CSC(CCC/C=C(\c1ccccc1)c1cccnc1)C(=O)O` (stereo unspecified), the inhibition in vivo at 1 mg/kg in assay [1] is 8%.
`NC(=O)CCCC/C=C(\c1ccccc1)c1cccnc1` yielded an inhibition in vivo at 10 mg/kg in assay [2] of 93%.
With `O=C(O)CCCCC/C=C(\c1ccccc1)c1cccnc1`, the inhibition in vivo at 1 mg/kg in assay [1] was 24%.
In assay [2], `O=C(O)CCCC/C=C(\c1ccccc1)c1ccc[n+]([O-])c1` yielded an inhibition in vivo at 10 mg/kg of 85%.
On to `OCCCCC/C=C(\c1ccccc1)c1cccnc1`, for which, in assay [2], testing at 10 mg/kg gave an inhibition in vivo of 92%.
`CC(C)(O)C(CCC/C=C(\c1ccccc1)c1cccnc1)C(=O)O` (stereo unspecified): at 1 mg/kg the inhibition in vivo in assay [1] was 37%.
In the case of `CC(C)(CCC/C=C(\c1ccccc1)c1cccnc1)C(=O)O`, in assay [1], the inhibition in vivo at 1 mg/kg worked out at 14%.
In the case of `O=C(O)CCCC/C=C(\c1ccccc1)c1cccnc1` [(E)-ISBOGREL], testing at 1 mg/kg in assay [1] gave an inhibition in vivo of 53%. The same compound gave an inhibition in vivo at 10 mg/kg in assay [3] of 90%.

The inhibition in vivo is the share of the control response that was lost under treatment.
